Experimental data taken from ChEMBL document CHEMBL4014326, “Discovery of an Orally Bioavailable Benzimidazole Diacylglycerol Acyltransferase 1 (DGAT1) Inhibitor That Suppresses Body Weight Gain in Diet-Induced Obese Dogs and Postprandial Triglycerides in Humans” (J Med Chem, 2017).

How the values were obtained:
[1] = target: T1, Diacylglycerol O-acyltransferase 1 (Mus musculus, UniProt Q9Z2A7); assay: Inhibition of DGTA1 in mouse C2C12 cells assessed as inhibition of triglyceride formation after 2 hrs by LC/MS/MS analysis; format: cell-based
T1 sequence (Q9Z2A7 whole entry): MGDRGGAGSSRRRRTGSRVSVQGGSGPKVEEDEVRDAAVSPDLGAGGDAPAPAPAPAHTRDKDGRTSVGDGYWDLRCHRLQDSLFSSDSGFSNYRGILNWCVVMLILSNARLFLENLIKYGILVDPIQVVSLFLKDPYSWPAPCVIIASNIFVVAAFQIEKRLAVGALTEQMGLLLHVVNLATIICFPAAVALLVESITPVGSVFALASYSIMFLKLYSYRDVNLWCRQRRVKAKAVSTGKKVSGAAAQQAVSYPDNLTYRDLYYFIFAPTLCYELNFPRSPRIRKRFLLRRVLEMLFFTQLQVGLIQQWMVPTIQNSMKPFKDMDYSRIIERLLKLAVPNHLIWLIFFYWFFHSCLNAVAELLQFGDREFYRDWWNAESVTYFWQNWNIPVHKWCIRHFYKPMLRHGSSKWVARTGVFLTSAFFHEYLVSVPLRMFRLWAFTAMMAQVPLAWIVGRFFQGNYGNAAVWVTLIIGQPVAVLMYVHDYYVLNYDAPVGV
Method in brief: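 C2C12 cells were seeded in DMEM with 5 mM glucose and 10% FBS for 18 h at 37 °C. Medium was then replaced with DMEM, 5 mM glucose and 250 µM oleate-BSA plus inhibitor (0.5% DMSO final) for 2 h at 37 °C. Cells were extracted with butanol containing tripalmitolein internal standard and triglyceride was read by LC-MS/MS. An 11-point, 3-fold dose response was run in quadruplicate.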

Salmonella typhimurium [2] = assay: Genotoxicity in histidine depleted Salmonella typhimurium TA100 assessed as increase in reverting mutations up to 1000 ug in presence of S9 metabolic activation by Ames test; format: toxicity; details: salmonella enterica subsp. enterica serovar typhimurium
Salmonella typhimurium [3] = assay: Genotoxicity in histidine depleted Salmonella typhimurium TA100 assessed as increase in reverting mutations up to 1000 ug in absence of S9 metabolic activation by Ames test; format: toxicity; details: salmonella enterica subsp. enterica serovar typhimurium
[4] = Clearance in Sprague-Dawley rat at 1 mg/kg, iv by LC/MS/MS analysis; format: ADME, organism-based; details: in vivo
Method in brief: (§1)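 Male Sprague-Dawley rats, 200-300 g, dosed iv (n = 2) or po (n = 3) as solutions in NMP/PG or PEG400/ETPGS vehicles. Blood was taken from a jugular vein catheter at 0.083 (iv only), 0.25, 0.5, 1, 2, 4, 6 and 8 h into EDTA tubes, and plasma was analysed by LC-MS/MS. Values are means ± SD.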

[5] = Volume of distribution at steady state in Sprague-Dawley rat at 1 mg/kg, iv by LC/MS/MS analysis; format: ADME, organism-based; details: in vivo, read-out: Vdss; method in brief: as §1
[6] = Half life in Sprague-Dawley rat at 1 mg/kg, iv by LC/MS/MS analysis; format: ADME, organism-based; details: in vivo; method in brief: as §1
[7] = Drug metabolism in human hepatocytes assessed as [3H]-3-(3,5-dimethyl-4-(6-(5-phenyl-1,3,4-oxadiazol-2-yl)-1H-benzo[d]imidazol-2-yl)phenyl)-2,2-dimethylpropanoic acid formation at 12.5 uM after 18 hrs; format: ADME, cell-based, Hepatocyte
Method in brief: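 [3H]-labelled compound (12.5 µM) was incubated for 18 h with rat, dog, monkey or human hepatocytes, and metabolites were profiled.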

COc1ccc(-c2nnc(-c3ccc4nc(-c5c(C)cc(CC(C)(C)C(=O)O)cc5C)[nH]c4c3)o2)cc1
IC50 [1]: 151 nM | Activity (Salmonella typhimurium [2]): Non-Toxic | Activity (Salmonella typhimurium [3]): Non-Toxic | clearance [4]: 9.5 mL/min/kg | Vd [5]: 0.6 L/kg | half-life [6]: 114 min | Drug metabolism [7]: Metabolite_Detected
